# Source: PubChem BioAssay (several laboratories)
# Tb hexokinase – T. brucei hexokinase 1 inhibition. recombinant TbHK1, G6PDH-coupled NADH A340. inhibition, % at 10 µM. actives 0.11% (n = 220,000). AID 1430;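 active means inhibition of 50% or more in the single-dose primary screen; inactive means inhibition below 50%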
# 14-3-3 Bad PPI – disrupts binding of bovine 14-3-3 zeta to phospho-Bad peptide; TR-FRET 14-3-3zeta/Dy647-pBad peptide displacement, 1 h; actives 0.71% (n = 220,000); P63103; AID 781; inhibition, % at 21.7 µM;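 active means inhibition above about 70%, limit read from the data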;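 further: 0% = full 14-3-3 plus peptide FRET controls and 100% = background without 14-3-3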
# Hck Nef HTS – blocks Nef-activated human Hck kinase; P08631; inhibition, % at 20 µM; Recombinant Hck-YEEI plus Nef, Z-Lyte FRET kinase assay; actives 0.68% (n = 220,000); AID 463187;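 active means Hck-Nef kinase inhibition above about 50%, limit read from the data; inactive means inhibition below that limit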;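 further: 0% = DMSO with Hck plus Nef and 100% = Hck alone without Nef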
# Target sequence (P08631 whole entry, looked up): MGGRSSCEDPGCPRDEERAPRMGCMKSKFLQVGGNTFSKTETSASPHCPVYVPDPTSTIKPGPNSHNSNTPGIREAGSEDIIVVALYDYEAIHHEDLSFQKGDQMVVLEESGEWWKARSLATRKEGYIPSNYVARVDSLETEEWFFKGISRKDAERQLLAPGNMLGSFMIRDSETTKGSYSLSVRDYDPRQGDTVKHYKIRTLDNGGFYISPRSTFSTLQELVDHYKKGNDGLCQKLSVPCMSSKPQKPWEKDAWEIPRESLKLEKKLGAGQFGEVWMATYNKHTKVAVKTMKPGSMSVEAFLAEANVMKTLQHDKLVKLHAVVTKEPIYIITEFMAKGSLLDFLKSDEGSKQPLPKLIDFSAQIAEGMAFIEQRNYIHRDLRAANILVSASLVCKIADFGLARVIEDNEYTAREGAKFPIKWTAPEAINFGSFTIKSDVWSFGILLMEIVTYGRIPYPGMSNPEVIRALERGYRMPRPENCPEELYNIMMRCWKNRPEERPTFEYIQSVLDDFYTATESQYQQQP
# Mdm2 ligase inh – blocks human Mdm2 ubiquitin ligase activity; Q00987; cell-based MDM2 ubiquitination luciferase reporter, 2 h; 0 = plate control, 100 = twice control, blank-subtracted; signal enhancement, % at 5 µM; actives 0.11% (n = 210,000); AID 1230;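 active means signal enhancement of 30% or more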;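 further: luminescence tracks abundance of the self-degrading MDM2-luciferase fusion protein; higher signal means inhibition of MDM2 E3 ligase activity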
#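 system = mammalian cells stably expressing self-ubiquitinating, self-degrading MDM2 E3–luciferase fusion | quantity = 2000 cells per well seeded | incubation = 4 h cell settling then 2 h compound exposure, 37 °C | signal = SteadyLite luminescence, 15 min reagent step | benchmarks = plate control and blank wells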
# Wee1 stabilizer – inhibitors of human Wee1 degradation. P30291. HeLa Luc-Wee1K328M stability, luciferase luminescence; 100% = proteasome inhibitor MG132 effect. reporter increase, % at 5 µM. actives 1.2% (n = 220,000). AID 1321;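 active means activation above the mean of all tested compounds plus 3 SD, set per screening run, cut at about 8.8% in these data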;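 further: cells exposed to compound for 20 h before luminescence read; 0% = DMSO alone and 100% = MG132 at 30 µM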
# An asterisk follows results filed as active; x = no result shown; + = active, no number; [ ] = another dose, or the depositor's remark. Compounds with a hit are over-represented: about 2.7% of the library has one in this group of screens.
SMILES,Tb hexokinase,14-3-3 Bad PPI,Hck Nef HTS,Mdm2 ligase inh,Wee1 stabilizer
Cn1c(=O)c([N+](=O)[O-])c(NCC2CCCO2)c2ccccc21 (stereo not given),-9,0,3,-12,4
Nc1ccc(C(=O)c2cccs2)cc1[N+](=O)[O-],-27,-5,16,-6,-1
O=C(CCCn1c(=O)[nH]c2ccccc2c1=O)N1CCN(c2ccccn2)CC1,-1,5,-10,x,-1
O=C(c1cccc(F)c1)N1CCN(CC2CC3C=CC2C3)CC1 (stereo not given),0,49,0,-9,0
Cc1cc(=O)oc2c(CN(C)Cc3ccccc3)c(O)ccc12,-31,-3,58*,-5,4
O=C(CNC(=O)c1ccco1)OCc1ccc(Cl)cc1,6,-16,0,-10,5
Cc1noc(C)c1COc1cccc(C(=O)OCC(=O)N2CC(=O)Nc3ccccc32)c1,5,-5,1,-21,18*
CC(=O)C1=C(C)OC(N)=C(C#N)C1c1ccncc1 (stereo not given),-3,8,-1,-2,-3
CCCCN1C(=O)C(O)(CC(=O)c2c(C)n[nH]c2C)c2cc(Br)ccc21 (stereo not given),-6,-24,0,-11,2
Cc1oc(S(=O)(=O)N(C)C)cc1C(=O)Nc1ccc(Cl)cc1,36,-1,6,0,0
O=C1NCCn2ccc(=O)cc21,-6,27,4,-9,13*
CCCN(CCC)C(=O)Cn1c(=O)n(CCCCCC(=O)Nc2ccccc2)c(=O)c2sccc21,5,10,0,-13,1
CCc1ccc2nc(NC(=O)Cn3cnc4ccccc4c3=O)sc2c1,34,0,55*,-13,1
CCCOc1ccc(S(=O)(=O)NCc2ccc(OC)cc2)cc1,2,-11,1,2,22*
CCOc1cc(OCC)nc(S(C)(=O)=O)n1,-2,8,0,4,-3
O=C(CCc1ccccc1)n1nc(-c2ccccc2)nc1NCc1ccco1,0,-5,9,x,-2
COc1ccc2[nH]c3c(N4CCc5ccccc5C4)ncnc3c2c1,-3,4,20,-16,9.7*
CCc1c(C)c2cc(Cl)c(O)c(CN3CCCCC3)c2oc1=O,-22,x,118*,16,-1
CN=c1scc(-c2cccs2)n1/N=C/c1ccc(O)c(O)c1O,1,3,16,-40,-2
FC(F)(F)c1ccc(N2CCOCC2)c(NC2=NCCCCC2)c1,2,82*,0,5,-3
O=C1Nc2ccccc2N(O)N1c1ccc(S(=O)(=O)N2CCCCCC2)cc1,1,-3,1,-6,9.7*
COC(=O)c1c(C)[nH]c(C)c1-c1ccccc1,-3,81*[fluorescence artefact?],2,3,2
CCOC(=O)N1CCN(c2ncnc3c2[nH]c2ccc(OC)cc23)CC1,-9,x,-21,-9,1
CCOc1cc(/C=N/NC(=O)C(=O)NC)cc(Br)c1O,-30,0,1,-4,-2
Cc1cc2cc(C)c(SCC(=O)NCc3ccco3)nc2cc1C,-6,-10,24,31*,-4
SMILES,Tb hexokinase,14-3-3 Bad PPI,Hck Nef HTS,Mdm2 ligase inh,Wee1 stabilizer
[O-][n+]1ccccc1SC/C=C/c1ccccc1,7,1,19,-16,10*
Cc1ccc(C(=O)Cn2nnc(-c3cccs3)n2)cc1,-15,-3,30,x,-3
Cc1c(O)c(CN2CCCCC2)cc2c1oc(=O)c1ccccc12,-10,-21,2,-16,0
Cc1nn(-c2ccccc2)c(-c2ccccc2[N+](=O)[O-])c1C(=O)O,-12,-5,5,-12,3
S=C(Nc1ccc(Nc2ccccc2)cc1)Nc1ccccn1,-2,-9,94*,-23,1
CC(C)c1ccc2c(c1)C1(NN=C(c3ccccc3)S1)C(=O)N2 (stereo not given),2,-8,5,45*,0
NC(=O)c1ccc(OCC(F)(F)F)nc1,3,-4,4,-8,3
O=C(CCC(=O)c1ccc(F)cc1)Nc1cccc(S(=O)(=O)Nc2cccc(Cl)c2)c1,36,-6,-2,-3,-1
O=C(CCCn1c(=O)[nH]c2ccsc2c1=O)N1CCN(c2ccccn2)CC1,3,6,0,-8,11*
CN(c1ccc(OCC(=O)OCC(=O)c2c(N)n(C)c(=O)n(C)c2=O)cc1)S(=O)(=O)c1ccc2ccccc2c1,-10,1,20,-3,0
COC(=O)c1ccc(NC(=S)NNC(=O)c2ccccc2)cc1,-30,-18,24,12,-2
CC(=O)N(CN1C(=O)CCC1=O)c1ccc(Cl)c(Cl)c1,2,82*,-20,-6,8
O=C(Cn1cnc2ccccc2c1=O)NCCC(=O)N1CCN(Cc2ccccc2)CC1,-1,-5,0,34*,1
CCCCn1c(SCC(=O)N2CCOCC2)nnc1-c1ccoc1C,3,-4,0,-4,-2
O=C(NNC(=S)Nc1ccc(Cl)cc1Cl)C1CC1,8,-5,4,6,1
O=C(CSc1nc(-c2ccccc2)c(-c2ccccc2)[nH]1)NCCN1C(=O)CSC1=O,-2,1,0,-12,4
CN(C1=NS(=O)(=O)c2ccccc21)c1ccc(OC(=O)c2ccncc2)cc1,-6,-6,21,-15,-3
C=C1C(=O)O[C@@H]2C[C@@H](C)[C@@H]3C=CC(=O)[C@@]3(C)[C@@H](OC(C)=O)[C@H]12,-2,-5,25,35*,x
O=[N+]([O-])c1ccc(N/N=C/c2cccc(O)c2O)c(S(=O)(=O)N2CCOCC2)c1,-3,0,21,-12,0
COc1ccc(CCNC(=O)COC(=O)C2CC2)cc1,8,2,-38,-90,1
COCCNC(=S)NCCCNc1nc2cc3c(cc2cc1C#N)OCO3,-3,2,70*,-13,3
N#C/C(=C\c1cc([N+](=O)[O-])ccc1Cl)C(N)=O,3,-5,-1,9,2
NC(C(=O)O)C(c1ccccc1)C(F)F (stereo not given),-13,7,9,-3,-1
CCCCOCC1CC(CC#CCN2CCCCC2)C(=O)O1 (stereo not given),0,78*,16,-1,-2
Cc1cccc2c1c1ccc3c(c1n2C)C(=O)C=CC3=O,-7,10,-6,54*,1
COc1cccc(/C(C#N)=C/c2c(-c3ccc(Cl)cc3)nc3c(C)cccn23)c1,-16,71*,-1,3,2
O=C(O)c1ccc(C[n+]2c(-c3ccccc3)csc2Nc2ccccc2)cc1,5,26,7,5,2
